The source made the active and inactive calls. The rule behind the calls is not given here.
What was measured:
[1] = system: NCI-H460; test: Cytotoxicity against human NCI-H460 cells after 3 days by cell counting analysis; assay type: functional, cell-based; details: NCI-H460, 72 h
Method in brief: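 NCI-H460 cells in RPMI-1640 with 10% FCS are seeded at 8 × 10⁴ per 35-mm dish and exposed to compound (DMSO at most 1%) 24 h later. Cells are harvested after 72 h, trypsinized and counted with a Coulter counter. IC50 is derived by linear regression of log concentration versus logit.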

[2] = Cytotoxicity against RAOSMC after 3 days by cell counting analysis; details: Rattus norvegicus, 72 h
Method in brief: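 Primary aortic SMCs from male Sprague–Dawley rats, passages 4–10, are seeded at 2 × 10⁵ per 35-mm dish in DMEM with 10% FCS. After 24 h they are arrested in 0.4% FCS for 72 h, then given 10% FCS plus compound (DMSO at most 1%) for 72 h at 37 °C. Cells are trypsinized and counted with a Coulter counter. IC50 is obtained by linear regression of log concentration versus logit.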

[3] = system: NCI-H460; test: Selectivity ratio of IC50 for rat SMC to IC50 for human NCI-H460 cells
[4] = system: Mus musculus; test: Toxicity in human […] cells xenografted in athymic Swiss nude mouse at 16.9 mg/kg, iv administered 2 days after tumor implantation for every 4th day for four times; assay type: organism-based; design: dose 16.9 mg/kg, route intravenous; details: in vivo, 48 h
[5] = system: NCI-H460; test: Cell cycle arrest in human NCI-H460 cells assessed as accumulation at S phase at IC50 after 20 hrs using propidium Iodide staining by flow cytometry in presence of 10% fetal calf serum; assay type: functional
Method in brief: (§1)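 NCI-H460 cells are seeded at 2 × 10⁵ per 35-mm dish in RPMI with 10% FCS. After 24 h they are serum-starved in 0.4% FCS for 2 days, then restimulated with 10% FCS with or without compound at 37 °C. Cells are trypsinized, fixed in 62% ethanol and stained 30 min in the dark (5 µg/mL propidium iodide, RNase, 1% NP-40).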

[6] = system: Nucleic Acid; test: Binding affinity to supercoiled pRYG DNA at 0.1 uM after 10 mins by agarose gel electrophoresis; assay type: nucleic-acid assay
[7] = system: NCI-H460; test: Cell cycle arrest in human NCI-H460 cells assessed as accumulation at sub-G0/G1 phase at IC50 after 20 hrs using propidium Iodide staining by flow cytometry in presence of 10% fetal calf serum; assay type: functional, cell-based
[8] = target: DNA topoisomerase 2-alpha (Homo sapiens) (UniProt P11388); test: Inhibition of topoisomerase 2-mediated relaxation of supercoiled pRYG DNA at 0.1 uM after 10 mins using ethidium bromide staining by agarose gel electrophoresis
Sequence of DNA topoisomerase 2-alpha (Homo sapiens) (P11388 whole entry): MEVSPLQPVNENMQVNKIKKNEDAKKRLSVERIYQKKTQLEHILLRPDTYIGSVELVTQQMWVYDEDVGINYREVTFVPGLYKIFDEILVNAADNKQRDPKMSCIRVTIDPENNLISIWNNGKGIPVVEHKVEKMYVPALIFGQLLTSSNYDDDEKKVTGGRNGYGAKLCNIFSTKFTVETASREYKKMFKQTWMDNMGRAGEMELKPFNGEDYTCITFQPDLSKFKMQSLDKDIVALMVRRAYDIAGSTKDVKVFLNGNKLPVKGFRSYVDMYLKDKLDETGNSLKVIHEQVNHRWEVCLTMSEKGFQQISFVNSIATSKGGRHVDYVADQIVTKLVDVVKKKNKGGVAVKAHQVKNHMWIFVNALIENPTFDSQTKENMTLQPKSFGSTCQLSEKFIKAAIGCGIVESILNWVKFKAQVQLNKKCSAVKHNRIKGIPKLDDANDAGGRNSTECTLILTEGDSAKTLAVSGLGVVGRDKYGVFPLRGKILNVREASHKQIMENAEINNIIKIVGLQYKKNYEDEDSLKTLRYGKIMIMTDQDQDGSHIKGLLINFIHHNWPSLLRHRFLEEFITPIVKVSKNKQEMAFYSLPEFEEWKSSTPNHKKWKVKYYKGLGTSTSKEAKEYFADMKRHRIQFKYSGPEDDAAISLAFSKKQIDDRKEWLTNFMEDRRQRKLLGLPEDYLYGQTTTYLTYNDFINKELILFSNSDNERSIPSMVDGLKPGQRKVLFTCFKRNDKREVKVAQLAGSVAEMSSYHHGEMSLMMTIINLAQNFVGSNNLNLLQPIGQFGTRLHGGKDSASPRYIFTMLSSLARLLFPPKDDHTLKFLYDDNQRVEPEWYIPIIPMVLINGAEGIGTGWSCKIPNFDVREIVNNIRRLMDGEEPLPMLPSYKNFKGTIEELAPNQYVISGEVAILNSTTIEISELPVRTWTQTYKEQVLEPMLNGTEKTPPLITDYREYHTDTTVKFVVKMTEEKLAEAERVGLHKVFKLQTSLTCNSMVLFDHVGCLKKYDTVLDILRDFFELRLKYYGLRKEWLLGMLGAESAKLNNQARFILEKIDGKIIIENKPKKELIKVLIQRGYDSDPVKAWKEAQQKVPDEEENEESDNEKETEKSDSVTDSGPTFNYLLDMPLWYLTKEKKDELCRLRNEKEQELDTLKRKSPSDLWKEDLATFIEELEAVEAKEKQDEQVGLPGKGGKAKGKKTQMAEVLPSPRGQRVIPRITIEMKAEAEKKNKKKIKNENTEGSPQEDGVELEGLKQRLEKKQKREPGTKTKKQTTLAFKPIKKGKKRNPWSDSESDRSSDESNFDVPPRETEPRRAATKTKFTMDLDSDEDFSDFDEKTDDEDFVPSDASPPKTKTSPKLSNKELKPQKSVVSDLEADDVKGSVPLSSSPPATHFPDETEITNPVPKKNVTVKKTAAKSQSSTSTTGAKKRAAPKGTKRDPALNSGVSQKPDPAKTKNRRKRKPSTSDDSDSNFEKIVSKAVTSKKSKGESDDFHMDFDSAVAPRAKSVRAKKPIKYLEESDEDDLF

[9] = system: NCI-H460; test: Antitumor activity against human NCI-H460 cells xenografted in athymic Swiss nude mouse assessed as tumor growth inhibition at 10 mg/kg, iv administered 2 days after tumor implantation for every 4th day for four times; assay type: functional, organism-based; design: dose 10 mg/kg
Method in brief: (§2)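 NCI-H460 tumor fragments are implanted s.c. in both flanks of athymic nude mice on day 0. Dosing is i.v. on days 2, 6, 10 and 14 (q4dx4) in 10% DMSO in water, with vehicle-only controls. Tumor diameters are measured twice weekly by caliper. Tumor weight in treated mice is compared with controls by unpaired two-tailed Student's t-test.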

[10] = system: NCI-H460; test: Cell cycle arrest in human NCI-H460 cells assessed as accumulation at G2/M phase at IC50 after 20 hrs using propidium Iodide staining by flow cytometry in presence of 10% fetal calf serum; assay type: functional; method in brief: as §1
[11] = system: NCI-H460; test: Antitumor activity against human NCI-H460 cells xenografted in athymic Swiss nude mouse assessed as tumor growth inhibition at 16.9 mg/kg, iv administered 2 days after tumor implantation for every 4th day for four times; assay type: functional, organism-based; design: dose 16.9 mg/kg; method in brief: as §2
[12] = system: NCI-H460; test: Cell cycle arrest in human NCI-H460 cells assessed as accumulation at G0/G1 phase at IC50 after 20 hrs using propidium Iodide staining by flow cytometry in presence of 10% fetal calf serum; assay type: functional; method in brief: as §1

| Structure (SMILES) | IC50 [1] | IC50 [2] | also measured |
| --- | --- | --- | --- |
| O=C1C(c2cccs2)=C(c2c[nH]c3ccccc23)C(=O)N1CCNCCCNCCN1C(=O)C(c2cccs2)=C(c2c[nH]c3ccccc23)C1=O | 4200 nM | 4700 nM |  |
| O=C1c2c(c3sccc3c3ccoc23)C(=O)N1CCNCCCNCCN1C(=O)c2c(c3sccc3c3ccoc23)C1=O | 70 nM | > 30000 nM | Ratio IC50 [3]: 500 |
| O=C1C(c2cccs2)=C(c2cccs2)C(=O)N1CCNCCCNCCN1C(=O)C(c2cccs2)=C(c2cccs2)C1=O | 4300 nM | 1300 nM |  |
| Cn1ccc2c3ccoc3c3c(c21)C(=O)N(CCNCCCNCCN1C(=O)c2c(c4c(ccn4C)c4ccoc24)C1=O)C3=O | 3 nM | 90 nM | Activity [4]: Non-toxic; Activity [5]: 10.56%; Activity [6]: Active; Activity [7]: inactive; inhibition [8]: Active; TGI [9]: inactive; Activity [10]: 12.81%; TGI [11]: Active; Activity [12]: 76.63% |
| Cn1cccc1C1=C(c2c[nH]c3ccccc23)C(=O)N(CCNCCCNCCN2C(=O)C(c3c[nH]c4ccccc34)=C(c3cccn3C)C2=O)C1=O | 3900 nM | 16500 nM |  |
| Cn1cccc1C1=C(c2ccco2)C(=O)N(CCNCCCNCCN2C(=O)C(c3ccco3)=C(c3cccn3C)C2=O)C1=O | 650 nM | 730 nM |  |
| O=C1C(c2ccccc2)=C(c2ccccc2)C(=O)N1CCNCCCNCCN1C(=O)C(c2ccccc2)=C(c2ccccc2)C1=O | 1200 nM | 620 nM |  |
| O=C1C(c2ccco2)=C(c2cccs2)C(=O)N1CCNCCCNCCN1C(=O)C(c2ccco2)=C(c2cccs2)C1=O | 500 nM | 3500 nM |  |
| Cn1cccc1C1=C(c2cccs2)C(=O)N(CCNCCCNCCN2C(=O)C(c3cccs3)=C(c3cccn3C)C2=O)C1=O | 3400 nM | 1800 nM |  |
| O=C1C(c2ccccc2)=C(c2c[nH]c3ccccc23)C(=O)N1CCNCCCNCCN1C(=O)C(c2ccccc2)=C(c2c[nH]c3ccccc23)C1=O | 3900 nM | 1000 nM |  |
| O=C1c2cccc3cccc(c23)C(=O)N1CCNCCCNCCN1C(=O)c2cccc3cccc(c23)C1=O [ELINAFIDE] | 8 nM | 12 nM | Activity [5]: 13.44%; Ratio IC50 [3]: 1.5; Activity [6]: Active; Activity [7]: inactive; inhibition [8]: Active; Activity [10]: 18.15%; Activity [12]: 68.4% |
| O=C1C(c2cccs2)=C(c2cccs2)C(=O)N1CCCN1CCN(CCCN2C(=O)C(c3cccs3)=C(c3cccs3)C2=O)CC1 | > 30000 nM | > 30000 nM |  |
| O=C1c2c(c3ccccc3c3ccccc23)C(=O)N1CCNCCCNCCN1C(=O)c2c(c3ccccc3c3ccccc23)C1=O | 400 nM | 230 nM |  |

From ChEMBL document CHEMBL1817653, “Synthesis, structural, and biological evaluation of bis-heteroarylmaleimides and bis-heterofused imides” (Bioorg Med Chem, 2011)
